Results gathered from unrelated publications.
Protocols differ between the studies behind these lines.
Target: Serine/threonine-protein kinase PLK1 (PLK1, Homo sapiens, UniProt P53350)

SMILES	test	conditions	endpoint	value
COc1ccc2oc(-c3ccc4nc(N)oc4c3)c/c(=N\c3ccccc3NC(=O)CCN)c2c1	binding	1 µM	remaining binding	98%
C=CC(=O)N1CCC([C@@H]2CCNc3c(C(N)=O)c(-c4ccc(Oc5ccccc5)cc4)nn32)CC1	enzyme activity, inhibitor	1 µM	inhibition	31%
Cc1ccc(NC(=O)c2ccnc(C(F)(F)F)c2)cc1-c1cc(OCCO)nc(N2CCOCC2)c1	binding	1 µM	remaining binding	94%
CCCCC(=O)Nc1ccc(-c2ccc3ncn(CCC)c(=O)c3c2)cn1	binding, competition with immobilised ligand	0.5 µM	remaining binding	100%
CC#CC(=O)N1CCC[C@H]1c1nc(-c2ccc(C(=O)Nc3ccccn3)cc2)c2c(N)nccn12	enzyme activity, inhibitor	1 µM	inhibition	36%
N#Cc1ccc(NC(=O)Nc2ccccc2)cc1	cell-free assay, competition with immobilised ligand	25 µM	remaining binding	93%
COc1ccc2[nH]c3c4[nH]c5ccc(OC)cc5c4c4c(c3c2c1)C(=O)NC4=O	binding	1 µM	remaining binding	90%
C1=C/COCc2cc(ccc2OCCN2CCCC2)Nc2nccc(n2)-c2cccc(c2)COC/1	binding	0.1 µM	remaining binding	100%
